# Most compounds without a hit are left out; they make up all but 3.4% or so of the library.
# Runt-SMMHC FRET: inhibitors of RUNX1 Runt–CBFb-SMMHC binding, primary screen, biochemical, FRET, Cerulean-Runt, Venus-CBFb-SMMHC, uHTS | Runt-related transcription factor 1 (Homo sapiens) + Core-binding factor subunit beta … | Cerulean-Runt/Venus-CBFb-SMMHC FRET ratio 530/480, 1 h | inhibition, % at 20 µM | 220,000 compounds, 0.74% hits | AID 1434, 2008;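 active means mean inhibition across duplicate retests at 20 µM reaching about 50%, limit read from the data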;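 further: inhibitors lower the FRET ratio by blocking Runt binding to CBFb-SMMHC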
# PHOSPHO1 inh: PubChem AID 1565; Phosphoethanolamine/phosphocholine phosphatase (Homo sapiens), Q8TCT1; recombinant PHOSPHO1, absorbance phosphatase assay; inhibition, % at 13.3 µM; 290,000 compounds, 1.1% hits; in the data active means inhibition above about 60%
# Target sequence (Q8TCT1 whole entry, looked up): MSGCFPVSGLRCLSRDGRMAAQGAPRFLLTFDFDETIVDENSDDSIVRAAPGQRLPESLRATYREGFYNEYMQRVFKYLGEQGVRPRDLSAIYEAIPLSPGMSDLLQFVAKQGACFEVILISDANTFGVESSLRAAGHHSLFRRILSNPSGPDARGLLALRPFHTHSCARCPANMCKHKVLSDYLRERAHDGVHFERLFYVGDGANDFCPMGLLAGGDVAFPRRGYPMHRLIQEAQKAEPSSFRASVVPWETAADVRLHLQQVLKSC
# Runt-CBFb FRET: inhibitors of RUNX1 Runt–CBFb binding, primary screen, biochemical, FRET, Cerulean-Runt, Venus-CBFb, uHTS; Runt-related transcription factor 1 (Homo sapiens) + Core-binding factor subunit beta …; Cerulean-Runt/Venus-CBFb FRET ratio 530/480, 1 h; inhibition, % at 20 µM; 220,000 compounds, 0.46% hits; AID 1496, 2009;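 active means inhibition over about 50% at 20 µM in the single-dose screen, limit read from the data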
#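 test system = Cerulean-tagged RUNX1 Runt domain (FRET donor) fusion protein | reagent = Venus-CBFb binding partner, 100 nM | incubation = protein complex preformed 1 h, compound exposure 1 h, room temperature, dark | detection = FRET fluorescence | read-out basis = loss of energy transfer signal | controls = 5 µM unlabeled CBFb as full-inhibition high control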
# RanGTP-Impb inh: inhibitors of RanGTP-importin-beta interaction, primary screen, biochemical, FRET, CFP-Ran, YFP-importin-beta, homogeneous | Ran GTPase (GTP-bound) - importin-beta complex | cell-free CFP-Ran/YFP-importin-beta FRET ratio | inhibition, % (test concentration not listed) | 300,000 compounds, 1.1% hits | AID 2216, 2009;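 active means more than half of the replicate wells show a fall in the fluorescence ratio signal beyond about 16%, limit read from the data, passing the limit was not always enough; inconclusive means exactly half of the replicate wells pass the set limit; inactive means fewer than half of replicates pass the limit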
# Wee1 stabilizer: Wee1 degradation inhibitors, primary screen, cell-based, HeLa, Wee1K328M-luciferase, luminescence; 220,000 compounds, 1.2% hits; AID 1321, 2008; reporter increase, % at 5 µM; HeLa Luc-Wee1K328M stability; 100% = proteasome inhibitor MG132 effect;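 active means activation above the mean of all tested compounds plus 3 SD, set per screening run, cut at about 8.8% in these data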;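 further: cells exposed to compound for 20 h before luminescence read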
# Efa HMGR inh: inhibitors of E. faecalis class II HMGR, primary screen, biochemical, Enterococcus faecalis | purified E. faecalis HMGR, NADPH absorbance 340 nm kinetic | HMG-CoA reductase (Enterococcus faecalis, mvaE) | inhibition, % at 10 µM | AID 1066, 2008 | 190,000 compounds, 0.41% hits;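 active means inhibition above a set limit, the median over all tested compounds plus 3 SD, cut at about 9.5% in these data; inconclusive means no clear call, values can overlap the other calls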;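 further: enzyme runs in reverse so mevalonate oxidation gives rising NADPH absorbance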
# Runt-CBFb TRFRET: inhibitors of RUNX1 Runt–CBFb binding, biochemical, TR-FRET. inhibition, % at 20 µM. TR-FRET RUNX1 Runt domain-CBFb binding. shares compounds with Runt-CBFb FRET. AID 1502, 2009. 480 compounds, 20% hits; in the data active means inhibition above about 40%
# Hits are given with their value; . = inactive; ? = inconclusive; / = not tested or not shown.
SMILES,Runt-SMMHC FRET,PHOSPHO1 inh,Runt-CBFb FRET,RanGTP-Impb inh,Wee1 stabilizer,Efa HMGR inh,Runt-CBFb TRFRET
O=C(CCn1cccn1)N1CCCC(N2CCN(c3cccc(C(F)(F)F)c3)CC2)C1 (centres undefined),/,.,/,.,/,/,/
S=C(c1ccc(Br)cc1)N1CCN(Cc2ccccc2)CC1,.,.,54,.,.,.,.
CCOc1ccc(-c2c(C(=O)N/N=C(\C)c3cccnc3)nnn2-c2nonc2N)cc1,/,.,/,.,/,/,/
Cc1cc(O)c(-c2cc(O)c(C)cc2O)cc1O,80,.,58,.,.,/,43
CC(=O)Oc1ccc2ccc(=O)oc2c1,85,.,51,.,.,.,.
Cc1cc(NC(=O)CSc2nnc(-c3ccoc3C)n2N)no1,.,.,.,.,.,.,/
O=C(NCc1ccc(F)cc1)c1noc2c1CCCC2,.,.,54,.,.,.,.
Cc1cc(N2C(=O)C=CC2=O)c([N+](=O)[O-])cc1C,.,.,53.1,/,.,.,.
O=c1cc(O)c2sc(Nc3cccc(C(F)(F)F)c3)nc2[nH]1,.,.,59.6,.,.,.,.
CC(=O)c1c(C)n([O-])c2cc(C)ccc2[n+]1=O,.,.,.,.,.,.,/
CCCn1nc(NC(=O)C2CCCO2)c2cc3cccc(C)c3nc21 (centres undefined),82,.,62,68,.,/,.
COc1cccc(NC(=S)N2CCC(c3ccc(C)cc3)C2)c1 (centres undefined),/,.,/,.,/,/,/
CC1(C)CC(=O)c2c(oc3cc(O)c(O)cc23)C1,.,.,52.1,.,.,.,.
Cc1ccc(C(=O)N/C(=C/C=C\c2ccccc2)C(=O)NCc2ccco2)cc1,.,.,.,.,.,.,/
CN(Cc1ccccc1)C(=S)Nc1ccc(OC(F)F)cc1,.,.,.,.,.,.,/
CCNC(=O)/C(C#N)=C/c1c(N2CCN(c3ccccc3)CC2)nc2ccccn2c1=O,/,.,/,.,/,/,/
Cc1coc2c(C)c3oc(=O)c4c(c3cc12)CCCC4,.,.,.,.,/,/,/
CSc1ccc(C(=S)N2CCN(C)CC2)cc1,.,.,54.5,.,.,.,.
CCOC(=O)N1CCC(NC(=O)c2ccc3c(c2)N(C)CCS3)CC1,/,.,67,/,.,.,50
O=c1cc(O)c2sc(Nc3ccc(F)cc3)nc2[nH]1,.,.,55.9,.,.,.,.
CCOC(=O)c1nnn(-c2nonc2N)c1-c1ccc(C)cc1,.,.,.,.,.,.,/
O=C(CNC(=O)c1ccccc1)NC1(C(=O)NC2CCCCC2)CCCCC1,.,.,.,.,.,.,/
COc1cc(NC(=O)CCS(=O)(=O)c2ccc3c(c2)oc(=O)n3C)cc(OC)c1OC,/,.,/,.,/,/,/
CCOC(=O)c1c(NC(=S)Nc2ccc(OCC)cc2)sc2c1CCN(C)C2,52,.,82,19,.,/,.
Cn1nc(C(=O)N2CCOCC2)c([N+](=O)[O-])c1C(=O)N1CCOCC1,.,.,.,.,.,.,/
SMILES,Runt-SMMHC FRET,PHOSPHO1 inh,Runt-CBFb FRET,RanGTP-Impb inh,Wee1 stabilizer,Efa HMGR inh,Runt-CBFb TRFRET
CN(C(=O)c1ccccn1)c1nnc(-c2cccnc2)s1,.,.,82.1,/,.,.,.
Oc1ccc(C(=S)N2CCN(Cc3ccccc3)CC2)cc1,.,.,53,.,.,/,.
Cc1ccc(-c2noc(CN3C(C)CCCC3C)n2)cc1 (centres undefined),.,.,84,.,.,.,.
COc1cc(NC(=O)CN(C)CCOc2ccccc2)c(C)cc1[N+](=O)[O-],/,.,/,.,/,/,/
COc1ccc(C2C(C#N)=C(N)N(Nc3ccccc3)C3=C2C(=O)CC(C)(C)C3)cc1C (centres undefined),101.5,.,61.5,.,.,.,.
CCN(CC)CCn1c(NS(=O)(=O)c2ccc(Cl)cc2)nc2ccccc21,/,.,/,.,/,/,/
COC(=O)C1=CN(C)C=C(C(=O)OC)C1c1ccc(O)c(OC)c1,.,.,.,.,.,.,/
CC1CCCC(C)N1C(=O)CSc1nnc(COc2ccc(F)cc2)o1 (centres undefined),/,.,/,.,/,/,/
CC1CCN(Cc2c(O)ccc3c2O/C(=C\c2ccco2)C3=O)CC1,.,.,.,.,.,.,/
Cc1cccc2cc(C#N)c(N3CCOCC3)nc12,/,/,/,.,/,/,/
O=C1C(O)CC2c3ccccc3CC3(CCCC3)N12 (centres undefined),.,.,58,.,.,.,.
CC1(C)CC(=O)C=C(NC2CCCCCCC2)C1,.,.,.,.,.,.,/
CCOC(=O)CCC(=O)Nc1ccccc1C(N)=O,.,.,.,.,.,.,/
C=CC(=O)N(CCC)C(c1ccccc1)c1ccccc1OC (centres undefined),/,/,/,.,/,/,/
O=C(COC(=O)CCC(=O)c1ccc(F)cc1)Nc1ccccc1,.,.,.,.,.,.,/
CNc1cc(C)c(C#N)c2nc3ccccc3n12,/,.,/,.,/,/,/
Cc1cccc(NC(=O)CSc2nc3nc4c(cc3c(=O)n2-c2ccccc2)CCCC4)c1,.,.,.,.,.,.,/
CCN(CC)c1ccc2cc(C(=O)Nc3cccnc3N3CCOCC3)c(=O)oc2c1,79.2,.,59.0,/,/,/,.
c1ccc(-c2onc3cc4c(cc23)OCCO4)cc1,103.9,.,77.4,.,.,.,.
CCN(CC)CCn1c2c(c(SCC(=O)Nc3ccccc3Cl)nc1=O)CCC2,/,/,/,.,/,/,/
Cc1sc2nc(CN3CCN(c4ccc(O)cc4)CC3)[nH]c(=O)c2c1C,.,.,54.0,?,.,/,62.9
Cc1cccn2c(=O)c3cc(C#N)c(=N)n(Cc4ccncc4)c3nc12,130,.,70,74,.,.,.
CCc1nc2sc3c(O)cc(=O)[nH]c3c2cc1C,.,.,52,.,.,.,54
Cc1ccc(CCC(=O)Nc2ccc(N(C)C)cc2)o1,/,.,/,.,/,/,/
O=C(Nc1cccc(Cl)c1)Nc1nnc(CSCCOc2ccc(Cl)cc2)s1,.,.,.,.,.,.,/
